# Measurements pooled from the literature.
# Target: Mitogen-activated protein kinase kinase kinase 11 (MAP3K11, Homo sapiens, UniProt Q16584)
SMILES,observed,technique,tested at,remaining binding [%]
Cc1c(NC(=O)c2cc(C(N)=O)nc3cc(F)ccc23)c(C(F)(F)F)nn1Cc1ccc(C#N)cc1,cell-free assay,competition with immobilised ligand,1 µM,100
Cc1cnn2ncc(-c3ccnc(N(C)C)n3)c2c1,binding,,1 µM,100
CNC(=O)[C@@H]1CC[C@@H](n2c(-c3ccc4cnccc4c3)nc3ccc(C(=O)NCc4cccc(C(N)=O)c4)cc32)C1,binding,competition with immobilised ligand,1 µM,100
C[C@H](c1cccc(C#N)c1)n1cc(Cl)cc(C(N)=O)c1=N,cell-free assay,competition with immobilised ligand,1 µM,100
CN(C)c1ncc(F)c(-c2cnn3ncccc23)n1,binding,,1 µM,88
O=C(c1ccc(Nc2ncc(Cl)c(-c3ccc(Cl)s3)n2)cc1)N1CCC(N2CCCC2)CC1,binding,competition with immobilised ligand,1 µM,13
CN(C)c1nccc(-c2cnc3ncccn23)n1,binding,,1 µM,88
C[C@@]1(Cc2ccc(C#N)cc2)C(=O)N(c2cc(Cl)cc(Cl)c2)c2ncc(C(=O)NC3(c4nc(C5CCC5)no4)CC3)n21,cell-free assay,competition with immobilised ligand,1 µM,100
COc1ccnn2ncc(-c3ccnc(N(C)C)n3)c12,binding,,1 µM,100
O=C(c1ccc(Nc2nccc(-c3cc4ccccc4s3)n2)cc1)N1CCC(N2CCCC2)CC1,binding,competition with immobilised ligand,1 µM,57
Nc1ncc2c(n1)-c1c([nH]c3ccc(C#CC4CC4)cc13)CCCC2,binding,competition with immobilised ligand,1 µM,97
COc1cccc(CNC(=O)c2nc3scc(COCc4ccc(C(=O)O)cc4)c3c(=O)[nH]2)c1,cell-free assay,competition with immobilised ligand,1 µM,100
O=C(Nc1c[nH]nc1C(=O)NC1CCNCC1)c1cc(F)cc(F)c1,binding,competition with immobilised ligand,1 µM,99
CN(C)c1nccc(-c2cnn3ncccc23)n1,binding,,1 µM,98
C[C@@H]1CN(c2cc(-c3nn(C)c4ccc(OC5(C)CC5)cc34)ncn2)C[C@H](C)O1,cell-free assay,competition with immobilised ligand,1 µM,100
CCN1CCN(Cc2ccc(C(=O)Nc3ccc(C)c(Oc4ccc5c(c4)CC(=O)N5)c3)cc2C(F)(F)F)CC1,binding,competition with immobilised ligand,1 µM,100
FC(F)(F)c1ccc2c(c1)nc(-c1cccnc1)n2C1CC1,cell-free assay,competition with immobilised ligand,1 µM,100
O=C(NCCCN1CCOCC1)c1ccc(Nc2ncc(Cl)c(-c3ccc(Cl)s3)n2)cc1,binding,competition with immobilised ligand,1 µM,13
N[C@H]1CCN(c2nccc(-c3cnn4ncccc34)n2)C1,binding,,1 µM,85
c1cncc(-c2cccc(Nc3nccc(NC4CCCCC4)n3)c2)c1,binding,competition with immobilised ligand,10 µM,30
